Reference: article PMC6130786 (ACS Omega, 2018)

What was measured:
[1] = target: tau fibrils (Homo sapiens, UniProt P10636); assay: Thioflavin-T competition binding assay, tau fibrils
Procedure, shortened: (§1)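 Fibrils were prepared per earlier work and held fixed at 1 μM. Thioflavin-T was 50 nM with Aβ fibrils and 4 μM with tau fibrils. Test compound at varying concentrations was diluted in 30 mM Tris-HCl pH 7.4 with 0.1% BSA. Incubation was 1.5 h at room temperature, and fluorescence was read at ex 440/30, em 485/20. EC50 came from a one-site competitive fit, Ki = EC50/(1+[ligand]/Kd), as mean ± SD of two assays.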

[2] = target: Aβ fibrils (Homo sapiens, UniProt P05067); assay: Thioflavin-T competition binding assay, Aβ fibrils
Sequence of Aβ fibrils (P05067 672-713): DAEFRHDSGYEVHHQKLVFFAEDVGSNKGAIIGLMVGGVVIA
Procedure, shortened: as §1

Sequence of tau fibrils (P10636 560-692 limits assumed): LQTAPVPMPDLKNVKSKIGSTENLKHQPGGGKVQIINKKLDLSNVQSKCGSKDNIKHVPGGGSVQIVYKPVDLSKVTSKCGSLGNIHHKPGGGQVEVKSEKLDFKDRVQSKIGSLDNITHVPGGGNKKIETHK

Ki [1]	Ki [2]	Compound
> 1000 nM	> 1000 nM	COc1ccc(-c2cc(-c3nccs3)n[nH]2)cc1 [Compound 12, 2-(5-(4-Methoxyphenyl)-1H-pyrazol-3-yl)thiazole]
	89 ± 26.9 nM	O=C(/C=C/c1ccc([N+](=O)[O-])cc1)c1nc2ccccc2s1 [Compound 6, (E)-1-(Benzo[d]thiazol-2-yl)-3-(4-nitrophenyl)prop-2-en-1-one]
> 1000 nM	> 500 nM	COc1ccc(/C=C/C(=O)c2nccs2)cc1 [Compound 7, (E)-3-(4-Methoxyphenyl)-1-(thiazol-2-yl)prop-2-en-1-one]
401 ± 118 nM	505 ± 49.5 nM	CN(C)c1ccc(/C=C/C(=O)c2nccs2)cc1 [Compound 8, (E)-3-(4-(Dimethylamino)phenyl)-1-(thiazol-2-yl)prop-2-en-1-one]
> 1000 nM	> 1000 nM	COc1ccc(-c2cc(-c3nccs3)on2)cc1 [Compound 10, 3-(4-Methoxyphenyl)-5-(thiazol-2-yl)isoxazole]
> 1000 nM	327 ± 76.4 nM	COc1ccc(/C=C/c2cc(-c3nccs3)[nH]n2)cc1 [Compound 13, (E)-2-(3-(4-Methoxystyryl)-1H-pyrazol-5-yl)thiazole]
716 ± 58.7 nM	353 ± 29.7 nM	COc1ccc(/C=C/C(=O)c2nc3ccccc3s2)cc1 [Compound 4, (E)-1-(Benzo[d]thiazol-2-yl)-3-(4-methoxyphenyl)prop-2-en-1-one]
	91 ± 12.7 nM	CN(C)c1ccc(/C=C/C(=O)c2nc3ccccc3s2)cc1 [Compound 5, (E)-1-(Benzo[d]thiazol-2-yl)-3-(4-(dimethylamino)phenyl)prop-2-en-1-one]
	404 ± 80.6 nM	O=C(/C=C/c1ccc([N+](=O)[O-])cc1)c1nccs1 [Compound 9, (E)-3-(4-Nitrophenyl)-1-(thiazol-2-yl)prop-2-en-1-one]
